# Calls of active or inactive are those of the source. The rule behind the calls is not given here.
# Columns and labels:
# [1] = molecular target: T1, Macrophage migration inhibitory factor (Homo sapiens) (UniProt P14174); test: Inhibition of human recombinant MIF tautomerase activity expressed in Escherichia coli BL21(DE3) at 100 uM in presence of dopachrome
# T1 sequence (whole entry): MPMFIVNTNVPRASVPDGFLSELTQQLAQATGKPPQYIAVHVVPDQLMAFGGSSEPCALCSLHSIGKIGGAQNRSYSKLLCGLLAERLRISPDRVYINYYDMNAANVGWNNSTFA
# How it was run: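 Dopachrome made from 0.24 mM DOPA plus 0.48 mM NaIO4 in 25 mM potassium phosphate pH 7.2, 5 min at rt. Added 1:1 to wells holding 10 μM purified recombinant hMIF premixed with 100 μM compound. Kinetics followed immediately at 485 nm. Controls: buffer, compound alone, hMIF alone.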
# [2] = Drug uptake in human HCT116 cell membrane at 10 uM after 1 hr by inverted confocal microscopic analysis; assay type: ADME, cell-based; details: hct-116, 1 h
# How it was run: (§1)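 Live HCT116 cells in McCoy's 5A with 10% FCS, 37 °C, 5% CO2. Compound added as 10× stock in media, final DMSO under 0.5%. Time-lapse imaging over 24 h at 10–15 min intervals, then spinning-disk confocal at selected times (1, 6, 24 h) with IAF tag excitation 360 nm and emission 470 nm. Lysosomes counterstained with LysoTracker Red after fixation in formaldehyde/glutaraldehyde.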
# HCT-116 [3] = test: Cellular uptake in human HCT116 cells assessed as increase in blue fluorescence at 10 uM after 1 hr by inverted confocal microscopic analysis; assay type: ADME, cell-based; details: hct-116, 1 h; how it was run: as §1
# HCT-116 [4] = test: Cytotoxicity against human HCT116 cells assessed as compaction of chromatin at 10 uM after 24 hrs by inverted confocal microscopic analysis; assay type: cell-based; details: hct-116, 24 h; how it was run: as §1
# [5] = Cellular uptake in human HCT116 cells assessed as lysosomal localization at 10 uM after 6 to 12 hrs by inverted confocal microscopic analysis; assay type: ADME, cell-based, Lysosome; details: hct-116, 10 µM; how it was run: as §1
# [6] = molecular target: T1, Macrophage migration inhibitory factor (Homo sapiens); test: Binding affinity to MIF in human HCT116 whole cell lysates by Western blotting analysis; details: HCT-116
# How it was run: (§2)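 Affinity capture with immunoaffinity-fluorescent (IAF)-tagged probe. Live-cell route: HCT116 cells incubated 4 h at 37 °C with 15 μg probe in 15 mL media, then lysed (D-PBS, 5 mM EDTA, 1% NP-40, protease inhibitors). Whole-lysate route: probe added after lysis. Lysate immunoprecipitated on anti-IAF mAb resin 4 h at 4 °C. Elution with 0.1 M glycine-HCl pH 2.5, then NuPAGE and blotting with anti-hMIF mAb.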
# [7] = Drug uptake in human HCT116 cell cytoplasm at 10 uM after 1 hr by inverted confocal microscopic analysis; assay type: ADME, cell-based; details: hct-116, 1 h; how it was run: as §1
# HCT-116 [8] = test: Cytotoxicity against human HCT116 cells by MTT assay; assay type: functional, cell-based
# How it was run: (§3)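 HCT-116 cells grown in McCoy's 5A with 10% heat-inactivated FCS and penicillin/streptomycin at 37 °C, 5% CO2. Conventional MTT assay, run in triplicate at 5 or 6 concentrations spanning 0 to 0.035 mg/mL. Repeated until deviation fell within 5%.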
# [9] = molecular target: T1, Macrophage migration inhibitory factor (Homo sapiens); test: Binding affinity to human recombinant MIF expressed in Escherichia coli BL21(DE3) lysates by Western blotting analysis
# How it was run: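 E. coli BL21(DE3) lysate expressing recombinant hMIF (pET-11b, 0.4 mM IPTG, 4 h), 1–2 mg net protein. Immunoprecipitated with 1 μg IAF-tagged probe on anti-IAF mAb resin, 4 h at 4 °C. Glycine-HCl pH 2.5 elution. Blot probed with mouse anti-hMIF monoclonal and AP-conjugated secondary, BCIP/NBT development.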
# [10] = molecular target: T1, Macrophage migration inhibitory factor (Homo sapiens); test: Binding affinity to MIF in human HCT116 live cell lysates by Western blotting analysis; details: HCT-116; how it was run: as §2
# HCT-116 [11] = test: Cytotoxicity against human HCT116 cells assessed as membrane blebbing at 10 uM after 24 hrs by inverted confocal microscopic analysis; assay type: cell-based; details: hct-116, 24 h; how it was run: as §1
# HCT-116 [12] = test: Growth inhibition of human HCT116 cells; assay type: functional; how it was run: as §3
# [13] = molecular target: T2, Macrophage migration inhibitory factor (Homo sapiens, UniProt P14174); test: Binding affinity to human recombinant MIF expressed in Escherichia coli BL21(DE3) by isothermal titration calorimetric assay
# T2 sequence (P14174 whole entry): T1 sequence (whole entry)
# How it was run: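 Recombinant hMIF from E. coli BL-21(DE3) (pET-11b), purified by SP/Q flow-through, dialyzed in 50 mM potassium phosphate pH 7.4. ITC at 30 °C: 1.25 mM hMIF titrated from syringe into 1.5 mL of 0.5 mM ligand in the same buffer with 2% DMSO. Buffer-only titration used as control. Kd fitted with a sigmoid function over multiple analyses.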
# [14] = molecular target: T1, Macrophage migration inhibitory factor (Homo sapiens); test: Inhibition of human recombinant Alexa 488-labeled MIF expressed in Escherichia coli BL21(DE3) assessed as inhibition of uptake into human HCT116 cells at 30 uM after 2 hrs by inverted confocal microscopic analysis; details: HCT-116
# How it was run: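 Recombinant hMIF labeled with Alexa Fluor 488 (~0.3 dye per protein) in NaHCO3 pH 8.3. HCT-116 cells given 1.5 μM Alexa-hMIF premixed with 30 μM compound for 2 h at 37 °C, then washed and fixed with formaldehyde/glutaraldehyde. Two-color confocal imaging: 375 nm excitation with 448 nm emission, and 488 nm excitation with 524 nm emission.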
# [15] = molecular target: T1, Macrophage migration inhibitory factor (Homo sapiens); test: Inhibition of human MIF-mediated AKT phosphorylation expressed in mouse NIH/3T3 cells after 30 mins by Western blotting analysis; assay type: cell-based; details: NIH3T3
# How it was run: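 NIH/3T3 cells grown 24 h in DMEM with 10% FCS in 12-well plates, then serum-starved 24 h. Treated 30 min with hMIF (1 μg) plus DMSO or plus compound (0.1 μg) in 100 μL medium. Lysates blotted for p-Akt Ser473, total Akt and GAPDH. p-Akt/Akt ratio normalized to GAPDH, with untreated cells set to 1. Three independent experiments.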
# [16] = Cytotoxicity against human NCI60 cells by MTT assay; assay type: functional
# [17] = read-out: LC50 (the source's name)
SMILES,inhibition [1],Drug uptake [2],Drug uptake (HCT-116 [3]),Activity (HCT-116 [4]),Drug uptake [5],Activity [6],Drug uptake [7],IC50 (HCT-116 [8]) [µM],Activity [9],Activity [10],Activity (HCT-116 [11]),GI50 (HCT-116 [12]) [µM],TGI (HCT-116 [12]) [µM],CC50 (HCT-116 [12]; [17]) [µM],Kd [13] [µM],inhibition [14],inhibition [15],GI50 [16] [µM],TGI [16] [µM],"CC50 [16, 17] [µM]"
CC1=C[C@]2(C)/C=C(C)/C=C/C[C@@H](OC(=O)CCC(=O)NCCCCCCNC(=O)Cc3cc(=O)oc4cc(N(C)C)ccc34)/C=C3C=C/C(=C4\C(=O)O[C@]2(C[C@@H]1C)C4=O)OC/3,inactive,Active,Active,Toxic,Active,Active,Active,6,Active,Active,Toxic,,,,,,,,,
CC1=C[C@]2(C)/C=C(C)/C=C/C[C@@H](O)/C=C3C=C/C(=C4\C(=O)O[C@]2(C[C@@H]1C)C4=O)OC/3,inactive,,,,,,,36,,,,0.79,5.01,100,35.9,Active,Active,2.16,8.81,33.2
CC1=C[C@]2(C)/C=C(C)/C=C/C[C@@H](OC(=O)CCn3cc(CNC(=O)Cc4cc(=O)oc5cc(N(C)C)ccc45)nn3)/C=C3C=C/C(=C4\C(=O)O[C@]2(C[C@@H]1C)C4=O)OC/3,,,,,,,,21.2,,,,,,,,,,,,
